High-throughput results: PubChem BioAssay, several laboratories
Bfl-1 A1 inh: inhibitors of the anti-apoptotic protein A1, read as caspase activation. MEF A1-2A-BIM cells, Caspase-Glo 3/7 luminescence, 3 h; percent of clofoctol response, vehicle zero. caspase activation, % (test concentration not listed). hit rate 0.066% among 330,000;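 active = over half of replicate activation scores above 10%, or exactly half above 10 with the replicate mean above 10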
CHOP UPR activ: activators of apoptotic arm of unfolded protein response (CHOP). CHO-CHOP luciferase reporter, UPR activation, luminescence; percent of tunicamycin response over DMSO baseline. activation, % at 10 µM. hit rate 0.34% among 330,000. AID 449763;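 active = at 10 µM dose, activation of 40% or more, normalized to positive control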;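 note: 100% = tunicamycin at 10 µg/mL and 0% = DMSO alone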
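System: CHO-CHOP luciferase reporter cell line | Buffer or medium: F12 medium containing 10% fetal bovine serum | Doses: One dose, 10 µM in 0.5% DMSO | Times: 6 h compound exposure at 37 °C after overnight seeding | Signal: Luciferase luminescence | Read-out: % activation vs tunicamycin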
CHOP inh: CHOP inhibition in unfolded protein response. CHO-K1 CHOP-promoter luciferase, tunicamycin-induced, 15-18 h. inhibition, % at 10 µM. hit rate 3.8% among 220,000;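 active = compounds that reduced the stress-induced luciferase reporter signal by more than about 70% of percent inhibition, limit read from the data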;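 note: 0% = tunicamycin plus vehicle and 100% = wells without tunicamycin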
UPR XBP1 act: adaptive UPR (XBP1) activation | activation, % at 20 µM | AID 463104 | hit rate 0.33% among 330,000 | CHO-XBP1 luciferase reporter, IRE1-XBP1 UPR activation, luminescence; percent of tunicamycin response, DMSO as zero;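 active = versus positive control, 20 µM dose yields 30% or more activation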;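 note: 100% = tunicamycin at 10 µg/mL and 0% = DMSO only wells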
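Assay system: IRE1-XBP1 luciferase reporter CHO line. Input: 1000 cells/well. Buffer or medium: F12 with 10% serum. Doses: 20 µM, 1% DMSO. Times: overnight seeding at 37 °C, 6 h compound treatment at 37 °C. Technique: Steady-Glo luciferase glow luminescence, 10 min after reagent addition.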
* hit, by the source's call. Only a selection was taken, and hits are over-represented in it overall.

How did CCCCSCCCNC(=O)c1ccc(CS(=O)(=O)c2ccc(OC)cc2)o1 do in these assays?
Bfl-1 A1 inh: 0; CHOP UPR activ: -1; UPR XBP1 act: -4

Results for CC(NC(=O)c1ccc(F)cc1F)C1CC2CCC1C2 (stereo not drawn) ?
Bfl-1 A1 inh: 0; CHOP UPR activ: 1; UPR XBP1 act: -1

Results for CN=c1scc(-c2cccs2)n1/N=C/c1ccccc1O ?
Bfl-1 A1 inh: -1; CHOP UPR activ: -10; CHOP inh: 94*; UPR XBP1 act: -6

Results for Cc1ccnc(NC(=O)c2ccc3c(c2)C(=O)N(CCC(C)C)C3=O)c1 ?
Bfl-1 A1 inh: -1; CHOP UPR activ: 1; UPR XBP1 act: -1

Results for O=c1cc(N2CCN(c3ccccc3)CC2)[nH]c(=O)n1C1CCCCC1 ?
Bfl-1 A1 inh: 0; CHOP UPR activ: -1; CHOP inh: 78*; UPR XBP1 act: 5

What do the screens show for `Cc1cc(C(C)(C)C)c(OC(=O)[C@@H]2OC(c3ccccc3)=C[C@H]2c2ccccc2)c(C(C)(C)C)c1`?
Bfl-1 A1 inh: 0; CHOP UPR activ: 3; UPR XBP1 act: -1

Results for Cc1cc(/C=C(\C#N)C(=O)NC2CCCCCC2)c(C)[nH]1 ?
Bfl-1 A1 inh: 0; CHOP inh: 5

Results for CCc1cc(C(=O)OC)c(NC(=O)CC2Nc3cc(C)c(C)cc3NC2=O)s1 (stereo not drawn) ?
Bfl-1 A1 inh: 0; CHOP UPR activ: 3; CHOP inh: 103*; UPR XBP1 act: 1

Results for C=CCN1C(=O)/C(=C\c2ccc(Cl)cc2)N=C1SCC(=O)NCCC ?
Bfl-1 A1 inh: 1; CHOP UPR activ: -2; CHOP inh: 76*; UPR XBP1 act: 2

Results for COc1ccccc1N1CCN(S(=O)(=O)CCNC(=O)c2ccccc2Br)CC1 ?
Bfl-1 A1 inh: 1; CHOP UPR activ: -1; UPR XBP1 act: -8

Results for CCOC(=O)c1sc(NC(=O)CCCCCN2C(=O)c3cccc4cccc(c34)C2=O)nc1C ?
CHOP inh: 72*

What do the screens show for `C=CCSC(=S)NC1CCS(=O)(=O)C1` (stereo not drawn)?
Bfl-1 A1 inh: 0; CHOP UPR activ: 7; CHOP inh: 70*; UPR XBP1 act: -6

Results for Cc1ccc(C(=O)Nc2nnc(NC(=S)Nc3ccccc3)s2)cc1 ?
Bfl-1 A1 inh: 1; CHOP UPR activ: 2; CHOP inh: 70*; UPR XBP1 act: 1

Results for C/C(=N\NC(=O)CNC(=O)C(c1ccccc1)c1ccccc1)c1ccc(C(C)(C)C)cc1 ?
Bfl-1 A1 inh: 0; CHOP UPR activ: 1; CHOP inh: 86*; UPR XBP1 act: 22

Results for COC(=O)c1cc(S(=O)(=O)NCC2CCN(CCc3cccs3)CC2)cn1C ?
Bfl-1 A1 inh: 0; CHOP UPR activ: 0; UPR XBP1 act: -1

How did CCOC(=O)C1=C(N)OC2=C(C(=O)CC(C)(C)C2)C1C1CCCCC1 (stereo not drawn) do in these assays?
Bfl-1 A1 inh: 1; CHOP UPR activ: -1; CHOP inh: 96*; UPR XBP1 act: 0

What do the screens show for `O=C(O)c1ccc(N/N=C/c2ccc(OC(=O)c3cccc(Cl)c3)cc2)cc1`?
Bfl-1 A1 inh: -8; CHOP UPR activ: -8; CHOP inh: 79*; UPR XBP1 act: -6

What do the screens show for `Nc1ncc(Br)cc1S(=O)(=O)NCCC(=O)NCCc1ccc(Cl)cc1`?
Bfl-1 A1 inh: -2; CHOP UPR activ: -1; UPR XBP1 act: 0

Results for O=C1CN(C(=O)c2ccc(Br)o2)C(c2ccccc2)c2cc(Cl)ccc2N1 (stereo not drawn) ?
Bfl-1 A1 inh: 0; CHOP UPR activ: -1; CHOP inh: 84*; UPR XBP1 act: 0

What do the screens show for `Cc1nn(CC(=O)N2CCN(c3cccc(C(F)(F)F)c3)CC2)c(=O)c2cccn12`?
Bfl-1 A1 inh: -1; CHOP UPR activ: 0; UPR XBP1 act: -3

How did O/N=C/c1ccc(-c2cc(Cl)ccc2Cl)o1 do in these assays?
Bfl-1 A1 inh: -1; CHOP UPR activ: -4; CHOP inh: 96*; UPR XBP1 act: -3

Results for CCCCCCOc1ccc(N2C(=O)CC(N3CCN(CCN=CC4C(=O)CC(C)(C)CC4=O)CC3)C2=O)cc1 (stereo not drawn) ?
Bfl-1 A1 inh: 0; CHOP UPR activ: 1; CHOP inh: 71*; UPR XBP1 act: -2

What do the screens show for `CCCNC(=O)c1onc(CSc2ccc(Cl)cc2)c1C(=O)NCCC(C)C`?
Bfl-1 A1 inh: 0; CHOP UPR activ: -1; UPR XBP1 act: 1

What do the screens show for `CNC(=O)C1=C(C)Nc2nc3ccccc3n2C1c1ccc(F)cc1` (stereo not drawn)?
Bfl-1 A1 inh: 1; CHOP UPR activ: -2; CHOP inh: 1; UPR XBP1 act: -2

How did Cc1ccc(S(=O)(=O)Nc2ccc(N3CCCCC3)cc2)cc1 do in these assays?
Bfl-1 A1 inh: -1; CHOP UPR activ: 2; CHOP inh: 52; UPR XBP1 act: -3

How did COc1ccc(C2(C)NC(=O)N(CC(=O)Nc3ccc(-c4nc5ccc(C)cc5s4)cc3)C2=O)cc1 (stereo not drawn) do in these assays?
Bfl-1 A1 inh: 1; CHOP UPR activ: 0; CHOP inh: 71*; UPR XBP1 act: -2

How did Nc1nc(Nc2cccc(F)c2)nc(NCc2ccco2)c1[N+](=O)[O-] do in these assays?
Bfl-1 A1 inh: -1; CHOP UPR activ: 1; CHOP inh: 84*; UPR XBP1 act: 10

What do the screens show for `CC(C)n1c2ccccc2c2nnc(SCC(=O)OCN3C(=O)c4ccccc4C3=O)nc21`?
Bfl-1 A1 inh: 1; CHOP UPR activ: 1; CHOP inh: 90*; UPR XBP1 act: -1

How did COc1ccccc1CN(C)C(=O)c1cccc(S(=O)(=O)N2CCc3ccccc3C2)c1 do in these assays?
Bfl-1 A1 inh: 0; CHOP UPR activ: 2; UPR XBP1 act: -1

Results for CCC(=O)n1nc(NCc2ccccc2OC)nc1NCc1ccccc1OC ?
Bfl-1 A1 inh: 0; CHOP UPR activ: -4; CHOP inh: 76*; UPR XBP1 act: -5

What do the screens show for `O=C(O)c1ccc2c(c1)C(=O)N(CCC1=CCCCC1)C2=O`?
Bfl-1 A1 inh: -2; CHOP UPR activ: 0; CHOP inh: -4; UPR XBP1 act: -2

How did CCCOc1ccc(S(=O)(=O)NCc2ccc(OC)cc2)cc1 do in these assays?
Bfl-1 A1 inh: 0; CHOP UPR activ: 0; CHOP inh: 80*; UPR XBP1 act: -2

What do the screens show for `S=C(Nc1ccccc1)Nc1ccc(Cl)cc1Cl`?
Bfl-1 A1 inh: 0; CHOP UPR activ: 6; CHOP inh: 26; UPR XBP1 act: -1
